CRFR2-BP ag: agonists of CRF-BP/CRF-R2 complex, primary screen, cell-based, HEK293, calcium dye fluorescence, uHTS; 350,000 tested, 0.46% active; CRF-binding protein / CRF receptor 2 complex (human); AID 588473, 2011; calcium dye fluorescence (FLIPR); percent of saturating CRF peptide response; activation, % at 13.2 µM;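 active means activation of at least 50%, plus an integration ratio under a set limit after plate pattern correction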;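 further: plate controls were neutral control wells without compound for no effect and CRF at EC100 for full effect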
CRFBP-R2 block: antagonists of CRF-BP/CRF-R2 complex, primary screen, cell-based, HEK293, calcium dye fluorescence, uHTS | CRF-induced calcium fluorescence | inhibition, % at 11.8 µM | 350,000 tested, 0.59% active;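 active means inhibition of the ligand-induced calcium signal above about 50% at the single tested concentration, limit read from the data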
KLK7 zymogen act: proKLK7 zymogen activators, primary screen, biochemical, fluorescence intensity; Kallikrein-7 (Homo sapiens), P49862; purified proKLK7, EDANS-DABCYL substrate fluorescence; 100% is mature enzyme control, 0% vehicle; activation, % at 7 µM; 370,000 tested, 0.9% active; AID 652039, 2013;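 active means activation above the mean of all tested compounds plus 3 SD, computed per campaign excluding outliers beyond control limits, cut at about 13% in these data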
Tn6 DDE FP: inhibitors of Tn6 peptide binding to fibrin DD(E), primary screen, biochemical, fluorescence polarization, human fibrin, Tn6 probe; Fibrinogen beta chain (Homo sapiens), P02675; Fibrin DD(E) TRITC-Tn6 fluorescence polarization displacement; inhibition, % at 8.3 µM; 370,000 tested, 0.21% active; AID 720509, 2013;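 active means inhibition above a per-campaign cutoff: mean of compounds within control limits plus 3 SD, cut at about 15% in these data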;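 further: 0% = median of all compound wells on the plate and 100% = blocking peptide control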
Target sequence (P02675 whole entry, looked up): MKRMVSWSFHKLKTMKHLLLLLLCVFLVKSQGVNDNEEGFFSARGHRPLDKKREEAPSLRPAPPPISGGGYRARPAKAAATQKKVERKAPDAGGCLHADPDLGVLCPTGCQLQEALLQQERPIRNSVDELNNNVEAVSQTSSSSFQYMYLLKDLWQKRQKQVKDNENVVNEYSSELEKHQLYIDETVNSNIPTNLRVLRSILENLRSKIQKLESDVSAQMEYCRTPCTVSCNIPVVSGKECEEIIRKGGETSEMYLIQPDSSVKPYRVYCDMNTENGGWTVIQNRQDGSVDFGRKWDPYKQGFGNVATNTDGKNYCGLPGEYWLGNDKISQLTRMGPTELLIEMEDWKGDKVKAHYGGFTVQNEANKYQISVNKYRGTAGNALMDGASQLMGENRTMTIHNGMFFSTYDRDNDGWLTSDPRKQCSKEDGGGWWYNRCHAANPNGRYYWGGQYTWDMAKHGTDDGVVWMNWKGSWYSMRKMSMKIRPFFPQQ
Tn7 DDE FP: inhibitors of Tn7 peptide binding to fibrin DD(E), primary screen, biochemical, fluorescence polarization, human fibrin, Tn7 probe; inhibition, % at 8.3 µM; AID 720508, 2013; FP displacement of FITC-Tn7 peptide from fibrin DD(E); 0% = median of compound wells per plate; Fibrinogen beta chain (Homo sapiens), P02675; 370,000 tested, 0.13% active;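 active means inhibition above the mean of compounds falling within the control limits plus 3 SD of them, cut at about 14% in these data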;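 further: 0% = plate median of compound wells and 100% = 10 µM Aha-Tn7 peptide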
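Assay system: human fibrin DD(E). Input: DD(E) 2 µM final. Medium: Tris buffer with calcium and detergent, pH 7.8. Compound dosing: single point at 8.3 µM. Timing: 10 min plus 3 h, room temperature. Technique: fluorescence polarization of the labelled Tn7 tracer. Read-out: percent inhibition. Replicates: singlicate testing.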
CendR NRP1 mod: modulators of CendR peptide binding to NRP-1, primary screen, biochemical, fluorescence polarization, uHTS | Neuropilin-1 (Homo sapiens), O14786 | FAM-RPARPAR peptide binding to NRP-1 | inhibition, % at 25 µM | 360,000 tested, 0.85% active | AID 602438, 2012;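 active means inhibition or corrected inhibition above about 18%, plus a signal ratio from 0.5 to 1.5, limit read from the data, passing the limit was not always enough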
KLK7 act conf: proKLK7 zymogen activators, confirmation, biochemical, fluorescence intensity, triplicate | shares compounds with KLK7 zymogen act | purified proKLK7, EDANS-DABCYL substrate fluorescence; scaled: vehicle 0, mature enzyme 100 | activation, % at 7 µM | 3,200 tested, 68% active | AID 686949, 2013;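 active means activation, as change over the incubation, above the mean of all tested compounds plus 3 SD, cut at about 13% in these data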
EDANS interfere: EDANS-DABCYL substrate optical interference, artefact control for kallikrein-7 zymogen activator project, biochemical, fluorescence intensity, high throughput; shares compounds with KLK7 zymogen act; no enzyme, 4 h; solvent 0%, active enzyme control 100%; activation, % at 7 µM; 3,200 tested, 80% active;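 active means activation above the all-compound mean plus 3 SD, ignoring values outside control-based bounds, cut at about 4.8% in these data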;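 further: value is the 4 h activation minus the activation read at time zero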
K7 EDANS ctr: optically interferes with EDANS-DABCYL fluorescence, kallikrein-7 activator counter-screen; 250 tested, 20% active; EDANS-DABCYL peptide fluorescence interference, no enzyme; AID 720493; shares compounds with KLK7 zymogen act; EC50, µM;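 active means compounds that raise the fluorescence signal in this interference counterscreen, with EC50 at or below 10 µM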;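 further: intact quenched peptide substrate alone read at 355 nm excitation and 520 nm emission; signal is fluorescence gain from T0 to T4 after four hours at room temperature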
Active calls of the source: *; · = no result given. Rows were chosen to be rich in hits. Some 2.9% of all compounds tested hit in one or more screens of this group.

SMILES	CRFR2-BP ag	CRFBP-R2 block	KLK7 zymogen act	Tn6 DDE FP	Tn7 DDE FP	CendR NRP1 mod	KLK7 act conf	EDANS interfere	others
O=C(CSc1nc2ccc(Cl)cc2[nH]1)NCCc1ccc(Cl)cc1	1	-18	-1	-2	-4	4	·	·
COC(=O)COc1ccccc1C(N)=O	0	-12	0	0	-4	-7	·	·
N#Cc1nc(-c2cccs2)oc1NCCN1CCOCC1	1	-23	28*	6	5	8	42*	39*
Oc1ccccc1OCc1nc2ccccc2s1	-2	10	-1	-4	2	-16	·	·
COC(=O)c1cc(S(=O)(=O)N2CCN(c3cccc(C(F)(F)F)c3)CC2)cn1C	·	·	0	-8	4	·	·	·
CN(C)Cc1c(O)ccc2cc(-c3nc4ccccc4n3C)c(=O)oc12	20	1	78*	1	0	-49	67*	77*
CCCC1CCC2(CC1)CCC2OC(=O)Nc1ccc2c(c1)OCO2 (stereo not drawn)	·	·	·	0	-7	·	·	·
CCOC(=O)[C@]12CCCCC/C=C\1N(Cc1ccc(OC)cc1)C(=O)[C@H]2CC(=O)NCc1ccc(OC)c(OC)c1	·	·	1	2	4	·	·	·
COc1ccc(C2NC(=O)c3ccccc3O2)c(OC)c1OC (stereo not drawn)	0	2	-2	2	0	6	·	·
N#Cc1c(N)n(-c2cccc(O)c2)c2nc3ccccc3nc12	-1	10	117*	2	2	-12	42*	47*
Cc1ccc(NC(=S)NNc2ccc([N+](=O)[O-])cc2S(=O)(=O)Nc2ccccc2C(=O)O)cc1C	-4	10	0	4	-2	-10	·	·
CCOC(=O)C1CCN(c2cc3c(cc2NC(=O)c2cc(OC)ccc2Br)n(C)c(=O)n3C)CC1	-6	72*	19*	3	3	6	25*	31*
CCn1c(=O)c2cc(C(=O)NCCCOC)sc2c2ccccc21	-2	-11	15*	6	10	13	-11	-14
COC(=O)Cc1c(C)c2cc(Cl)c(OC(=O)c3ccco3)cc2oc1=O	2	9	88*	-5	0	17	397*	432*
CCOC(=O)NN1C(=O)c2ccccc2NC1c1ccc(OC)cc1 (stereo not drawn)	-1	8	36*	-4	-4	-6	20*	23*
CCOC(=O)c1sc(NC(=O)c2ccc(S(=O)(=O)N(C)C)cc2)cc1C	1	-21	2	6	7	3	·	·
O=C(Nc1ccc2c(c1)OCO2)NC1CCN(S(=O)(=O)c2ccc(F)cc2)CC1	·	·	0	-4	8	·	·	·
CC(=O)OC[C@H]1O[C@@H](Oc2cc3ccc(=O)oc3cc2OC(C)=O)[C@H](OC(C)=O)[C@@H](OC(C)=O)[C@@H]1OC(C)=O	0	6	80*	3	-1	0	79*	78*
O=C(CSc1nnc(-c2ccccc2)n1-c1ccc(Cl)cc1)Nc1ccccc1-c1ccccc1	·	·	1	-10	-9	·	·	·
COc1ccc(-n2c(O)c(/C=N/NS(=O)(=O)c3ccc(C)cc3)c3ccccc3c2=O)cc1OC	101*	-154	48*	5	-20	-197	0	0
Cc1cc(C(O)c2ncc(-c3ccccc3C)[nH]2)ccc1F (stereo not drawn)	·	·	1	2	0	-8	·	·
O=C(Cc1ccccc1)Nc1ccc2oc(-c3cccnc3)nc2c1	0	-5	22*	-2	1	4	-10	-9
CCS(=O)(=O)Nc1ccc(-c2nc3cccnc3s2)cc1	89*	-15	64*	0	2	-14	60*	68*
CCOC(=O)c1sc(NC(=O)c2ccccc2)cc1C	-2	12	16*	-2	-4	-8	-1	-1
CCC(C)NC(=O)c1cc2c(=O)[nH]c3ccc(C)cc3c2s1 (stereo not drawn)	1	-52	35*	-4	6	14	-16	-17
SMILES	CRFR2-BP ag	CRFBP-R2 block	KLK7 zymogen act	Tn6 DDE FP	Tn7 DDE FP	CendR NRP1 mod	KLK7 act conf	EDANS interfere	others
O[C@H](COc1cccc(Cl)c1)CN1CCC(C(O)(c2ccccc2)c2ccccc2)CC1	·	·	0	4	-3	·	·	·
O=C(NC1CCCCN(Cc2cccc(Cl)c2)C1=O)c1ccc(-c2ccccc2)cc1 (stereo not drawn)	·	·	1	-1	0	·	·	·
Cc1csc2nc3cc(C(N)=O)ccc3c(=O)n12	-1	4	22*	2	-3	13	63*	77*
O=C(Nc1ccccc1Cl)OC1CC2CC1[C@H]1CCCCN1[C@H]2Cc1ccccc1 (stereo partly drawn)	·	·	0	-1	1	·	·	·
Cc1cc(=O)oc2cc(OC(=O)c3ccco3)ccc12	0	-8	459*	-4	-3	-2	729*	769*
CCOC(=O)[C@@]12CCC3=C1N(CCC3)C(=O)[C@H](CC(=O)NCCCN1CCCC1=O)C2	·	·	0	0	0	·	·	·
COc1ccccc1C1C2=C(CC(C)(C)CC2=O)N(CC(=O)O)C2=C1C(=O)CC(C)(C)C2	0	9	21*	5	-2	-5	30*	34*
C#CCNC(=O)C[C@@H]1C(=O)N(CCc2ccc(Cl)cc2)C2=CCCCC[C@]21C(=O)OC	·	·	0	1	-2	·	·	·
CCOC(=O)c1cc(OC(C)=O)c2ccc(OC)c(OC)c2c1	2	23	14*	-9	-3	-7	-50	-50
CCC(N=c1cc(-c2ccc(OC)cc2)oc2ccc(C)cc12)C(=O)O (stereo not drawn)	0	-9	36*	2	-2	1	61*	72*
COCCCN1C(=O)[C@H](CC(=O)NCc2cccc3ccccc23)[C@]2(C(=O)OC)CCCCC=C12	·	·	-1	13	2	·	·	·
COc1ccc(NC(=O)c2ccc(-c3ccc(OC)cc3)s2)cc1	3	-2	0	4	-2	1	·	·

High-throughput results: PubChem BioAssay, several laboratories
